Source: PubChem
WT yeast gro inh = growth inhibition of WT strain, primary screen, mitochondrial fusion inhibitor project, WT and mutant strains, chemical genetic | inhibition, % at 10 µM | AID 1362, 2008 | 190,000 tested, 2.1% active | mitochondrial fusion phenotypic screen; in the data active = inhibition above about 58%; tested in S. cerevisiae
Diaphorase inh = diaphorase inhibitors and chemical oxidizers, primary screen, counter-screen for diaphorase-coupled primary assays, biochemical, uHTS, resorufin fluorescence; diaphorase resazurin-to-resorufin fluorescence, NADH, 16 min; bacterial (C. kluyveri) enzyme, not human; inhibition, % at 20 µM; 190,000 tested, 0.69% active; AID 1217, 2008;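 active = primary screen inhibition at 20 µM above a set limit, cut at about 50% in these data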;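 note: plate controls were DMSO with full reaction for no effect and wells lacking NADH for full effect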
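Test system: diaphorase enzyme from Clostridium kluyveri; amount: diaphorase at 0.14 U/mL in enzyme working solution; detection: fluorescence of resorufin formed from resazurin, Ex 544/Em 590 nm; times: reaction incubation of 16 min at room temperature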
Diaph act CS = compounds boosting diaphorase resazurin reduction – biochemical, uHTS, resorufin fluorescence, counter-screen for diaphorase-coupled primary assays, primary screen; Diaphorase/resazurin coupled assay, 16 min; stronger effect = higher value; 1 = vehicle wells, 0 = NADH-free wells; activation factor at 20 µM; 190,000 tested, 0.005% active; AID 1229, 2008;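 active = diaphorase activity raised at least twofold by the compound at 20 µM; inactive = activation factor below 2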
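Material: Clostridium kluyveri diaphorase, purified enzyme; Quantity: enzyme 0.07 U/mL final; Medium: HEPES pH 7.4 buffer with MgCl2 and Tween 20; Dosing: single compound dose of 20 µM, 1% DMSO final; Schedule: 16 min reaction at room temperature; Measured by: red resorufin fluorescence at 544/590 nm excitation/emission.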
Lmaj promast = Leishmania major promastigote growth inhibition, primary screen; 200,000 tested, 9% active; Leishmania major promastigotes, resazurin fluorescence viability; inhibition, % at 10 µM; AID 1063, 2008;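 note: promastigotes grown with compound for 44 hours at 28 °C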
G6PDH CS = L. mesenteroides G6PDH inhibitors, counter-screen for G6PDH-coupled screening assays, biochemical, Leuconostoc mesenteroides enzyme; inhibition, % at 5 µM; AID 1020, 2008; 200,000 tested, 0.12% active; Purified L. mesenteroides G6PDH, diaphorase/resazurin coupled fluorescence, 45 min; glucose-6-phosphate dehydrogenase [Leuconostoc mesenteroides]
* marks the source's active call; other numbers are inactive results; nt = no result shown. Shown are actives, neighbours in structure and some others; about 11% of the full set was active somewhere. Cut-off read from the data, not from the text of the source, unless noted: active = inhibition above about 50%; inactive = the rest.

SMILES	WT yeast gro inh	Diaphorase inh	Diaph act CS	Lmaj promast	G6PDH CS
O=C(NC(=S)Nn1cnnc1)c1cccc(Br)c1	-11.1	26.2	0.7	-1.9	5.9
Cc1cccc(C)c1OC(=O)CN(c1ccc(Cl)cc1)S(C)(=O)=O	-20.2	20.5	0.8	-5.4	-9.8
O=[N+]([O-])c1cc2c(cc1C=Nc1ccccc1)OCO2	14.6	53.0*	0.5	11.8	6.1
O=C(OCc1nnc(-c2ccccc2)o1)c1ccc2c(c1)OCO2	1.9	1.5	1	-0.1	6.4
Cc1c(Cl)c([N+](=O)[O-])nn1CCCC(=O)N1CCN(c2ccccc2)CC1	-0.9	5.4	0.9	38.0	7.1
CN(C)CCNc1ncnc2c1sc1nc(N3CCOCC3)c3c(c12)CC(C)(C)SC3	23.8	8.0	0.9	100.6*	2.7
CCN(CC)S(=O)(=O)c1cccc(C(=O)Oc2cccc(NC(=O)c3cccs3)c2)c1	-12.7	21.7	0.8	3.6	13.4
CCC(C)(C)c1ccc2c(c1)C(=O)c1ccccc1C2=O	75.7*	16.9	0.8	6.4	-2.2
CC(=O)Nc1ccc(Nc2ncnc3c2cnn3-c2ccc(C)cc2C)cc1	0.2	17.5	0.8	68.0*	-1.4
COc1ccc(OC)c(NC(=O)COC(=O)CCCN2C(=O)c3ccccc3C2=O)c1	-9.0	12.4	0.9	-2.8	3.9
CCc1ccccc1NC(=S)N(Cc1cccnc1)Cc1ccco1	-3.6	0.0	1	98.8*	-10.3
COc1ccc(-c2n[nH]c(C(F)(F)F)c2-c2cc3ccccc3o2)c(O)c1	94.2*	20.1	0.8	37.3	7.1
O=C(O)c1ccc(-c2cccc(Cl)c2)o1	nt	nt	nt	-7.7	nt
COc1ccc(-c2ccnc3nc(Sc4ncc(C(F)(F)F)cc4Cl)nn23)cc1	18.4	4.1	1	0.4	5.0
c1cncc(C(c2nnnn2C2CCCC2)N2CCN(Cc3ccc4c(c3)OCO4)CC2)c1 (configuration not stated)	-12.9	13.4	0.9	91.0*	-5.7
COc1ccc(OCCCN2CCCCCC2)cc1	0.6	-5.8	1.1	99.0*	2.6
CCOC(=O)c1ccc(N=c2sc(C(=O)OC)cc(=O)n2CCCN2CCOCC2)cc1	4.8	17.0	0.8	99.7*	8.1
CCOc1ccc(NCC(=O)Nc2ccc(Cl)cc2C)cc1	4.2	18.3	0.8	29.7	6.2
COc1ccc(-n2c(SCC(=O)O)nc3sc4c(c3c2=O)CCC4)cc1	3.4	22.6	0.8	-1.4	11.8
O=C(NCc1cccs1)C(=O)NCC1OCCCN1S(=O)(=O)c1ccccc1 (configuration not stated)	-9.2	8.3	0.9	49.6	20.6
O=S(=O)(/N=C(/Nc1ccc(F)cc1F)c1ccccc1)c1ccc(Br)cc1	-9.2	-6.4	1.1	2.5	-7.1
O=C(N=Nc1ccc(NOC(=O)c2ccccc2Br)cc1)c1ccccc1O	42.2	64.7*	0.4	-4.8	-2.0
COc1ccc(NC(=O)/C(=C/c2ccc3c(c2)OCO3)NC(C)=O)cc1	9.9	9.2	0.9	70.8*	-5.5
COc1cc(OC)cc(C(=O)NCc2cc(C)nc3ccccc23)c1	3.5	75.6*	0.2	4.3	2.1
COc1ccc(NC(=S)N2CCC(N(C)CC3CCCO3)CC2)cc1 (configuration not stated)	-3.0	0.0	1	93.4*	-2.9
SMILES	WT yeast gro inh	Diaphorase inh	Diaph act CS	Lmaj promast	G6PDH CS
COc1cccc2sc(Nc3nc4ccc(NC(C)=O)cc4s3)nc12	2.9	-28.7	1.3	85.4*	2.7
O=C(O)CCC(=O)c1ccc2c(c1)OCCO2	7.8	16.5	0.8	-3.1	6.8
CC(C)[C@H](NC(=O)c1ccccc1Cl)C(=O)NC1CCCCCC1	-10.5	10.7	0.9	21.8	0.5
CCC(C)(C)n1nnnc1C(c1ccc(C)cc1)N1CCCC1 (configuration not stated)	11.0	13.5	0.9	64.7*	1.4
Cc1ccc(S(=O)(=O)N(CCCO)CC(O)CON=C2c3ccccc3-c3ccccc32)cc1 (configuration not stated)	59.3*	17.1	0.8	100.3*	-6.3
CCOP(=O)(OCC)C(Nc1cccc(C(F)(F)F)c1)c1ccc(Br)cc1 (configuration not stated)	79.8*	28.4	0.7	98.9*	1.4
Cc1cc2nc3c(=O)[nH]c(=O)[nH]c3nc2c([N+](=O)[O-])c1N	-5.6	65.1*	0.3	30.5	29.7
C=C(C)CSc1nnc([C@@H](NC(=O)OC(C)(C)C)C(C)CC)o1 (some centres not stated)	19.0	21.5	0.8	20.4	14.0
Cc1ccc(C2C(C=Nc3c(C)n(C)n(-c4ccccc4)c3=O)=C(c3ccccc3)Oc3ccccc32)cc1 (configuration not stated)	40.5	19.0	0.8	56.1*	3.7
CN(C)c1ccc(/C=N/NC(=O)CN(c2cccc(Cl)c2)S(C)(=O)=O)cc1Br	12.0	10.9	0.9	21.6	6.0
CN1C(=O)C(CC(=O)Nc2ccc(F)cc2)N(Cc2ccco2)C1=S (configuration not stated)	-2.3	16.4	0.8	4.9	12.5
COc1ccccc1-c1cc(C(F)(F)F)nc(S(=O)(=O)CCCC(=O)NCc2ccc(F)cc2)n1	-17.4	12.0	0.9	3.5	-6.3
Cc1ccc(S(=O)(=O)N(C)c2c(C)ccc(S(=O)(=O)N3CCN(C)CC3)c2C)cc1	2.8	10.3	0.9	3.9	8.8
Cc1cccc(-n2c(SCc3cc(=O)n4c(C)cccc4n3)nc3[nH]ncc3c2=O)c1	-3.5	14.6	0.9	96.5*	-5.5
COc1ccccc1CN1C[C@@H]2C[C@@H](c3[nH]c4c(C)cccc4c3C)N3CCC[C@@]23C1=O	29.1	14.3	0.9	53.1*	8.9
CC(=O)Nc1cc2c(cc1NC(=O)Cn1nnc(-c3ccc(C)o3)n1)OCCO2	-5.0	20.2	0.8	-0.4	11.0
CC(C)=CCC(C)(C)C1OCCN1C(=O)Nc1ccccc1 (configuration not stated)	23.2	14.2	0.9	11.9	-1.4
O=C(CCN1CCc2ccccc2C(c2ccccc2)C1)c1ccc2c(c1)OCCO2 (configuration not stated)	0.1	-1.1	1	100.5*	1.7
CCN(CC)S(=O)(=O)c1ccc(N2CCCC2)c(C(=O)Nc2ccc(OC)c(Cl)c2)c1	-12.3	21.0	0.8	91.0*	2.1
